We go through seven compounds from ChEMBL document CHEMBL1781932 (J Med Chem, 2011).

Values after ≈ are worked out from the molar mass of the structure shown. Where only a bound is given, the exact number is not on record here.

What all share (assay type): functional
Assay [1] deals with Staphylococcus aureus. Nature of the assay: Antimicrobial activity against tetracycline-susceptible Staphylococcus aureus isolate 101 by CLSI dilution method.
Assay [2] concerns Staphylococcus aureus. Kind of assay: Antimicrobial activity against tetracycline-resistant Staphylococcus aureus isolate 158 harboring tetK gene by CLSI dilution method.
Assay [3] deals with Enterococcus faecalis. Kind of assay: Antimicrobial activity against tetracycline-susceptible Enterococcus faecalis isolate 103 by CLSI dilution method. In short, it runs like this:
(§1)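 Broth microdilution per CLSI in fresh cation-adjusted Mueller Hinton broth, kept at 4 °C before testing, with defibrinated horse blood added as appropriate. Strains were from ATCC. MIC in µg/mL. Runs were accepted when comparator antibiotics against ATCC quality-control strains fell within recommended ranges.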

The subject of assay [4] is Enterococcus faecalis. Nature of the assay: Antimicrobial activity against tetracycline-resistant Enterococcus faecalis isolate 159 harboring […] gene by CLSI dilution method.
The test system of assay [5] is Streptococcus pneumoniae. Nature of the assay: Antimicrobial activity against tetracycline-susceptible Streptococcus pneumoniae isolate 106 by CLSI dilution method. In short, it runs like this: as §1
Assay [6] has as its system Streptococcus pneumoniae. Kind of assay: Antimicrobial activity against tetracycline-resistant Streptococcus pneumoniae isolate 160 harboring tetM gene by CLSI dilution method.
Assay [7] deals with Escherichia coli. Nature of the assay: Antimicrobial activity against tetracycline-resistant Escherichia coli isolate 155 harboring tetA gene by CLSI dilution method.
A further assay has as its system Acinetobacter baumannii. Kind of assay: Antimicrobial activity against tetracycline-susceptible Acinetobacter baumannii isolate 110 by CLSI dilution method. The method, boiled down: as §1
The subject of a further assay is Pseudomonas aeruginosa. Kind of assay: Antimicrobial activity against tetracycline-susceptible Pseudomonas aeruginosa isolate 111 by CLSI dilution method. The method, boiled down:
as §1

A further assay relates to Enterobacter cloacae. Nature of the assay: Antimicrobial activity against tetracycline-susceptible Enterobacter cloacae isolate 108 by CLSI dilution method. The method, boiled down: as §1
Assay [8] concerns Klebsiella pneumoniae. Nature of the assay: Antimicrobial activity against tetracycline-susceptible Klebsiella pneumoniae isolate 109 by CLSI dilution method. In short, it runs like this: as §1
The subject of assay [9] is Klebsiella pneumoniae. Nature of the assay: Antimicrobial activity against tetracycline-resistant Klebsiella pneumoniae isolate 153 harboring tetA gene by CLSI dilution method.
The test system of assay [10] is Staphylococcus aureus. Nature of the assay: Antimicrobial activity against methicillin-, tetracycline-resistant Staphylococcus aureus isolate 161 harboring tetM gene by CLSI dilution method.
The test system of assay [11] is Escherichia coli. Kind of assay: Antimicrobial activity against tetracycline-susceptible Escherichia coli isolate 107 by CLSI dilution method. The method, boiled down: as §1

With `CN(C)Cc1ccc2c(F)c3c(c(O)c2c1)C(=O)C1=C(O)[C@]2(O)C(=O)C(C(N)=O)=C(O)[C@@H](N(C)C)[C@@H]2C[C@@H]1C3`, the MIC is 0.5 µg/mL (≈ 0.927 µM) with Staphylococcus aureus [1]; 0.25 µg/mL (≈ 0.463 µM) with Staphylococcus aureus [2]; 0.25 µg/mL (≈ 0.463 µM) against Enterococcus faecalis [3]; 1 µg/mL (≈ 1.85 µM) in the assay with Enterococcus faecalis [4]; 0.0156 µg/mL (≈ 0.0289 µM) in the assay on Streptococcus pneumoniae [5]; 8 µg/mL (≈ 14.8 µM) in the assay on Streptococcus pneumoniae [6]. In addition, the MIC with Escherichia coli [7] worked out at 4 µg/mL (≈ 7.41 µM); in the assay on Acinetobacter baumannii it was 0.5 µg/mL (≈ 0.927 µM); in the assay with Pseudomonas aeruginosa, 32 µg/mL (≈ 59.3 µM); against Enterobacter cloacae it was 4 µg/mL (≈ 7.41 µM); with Klebsiella pneumoniae [8], 2 µg/mL (≈ 3.71 µM); with Klebsiella pneumoniae [9] it was 4 µg/mL (≈ 7.41 µM).

Turning to `CN(C)[C@@H]1C(O)=C(C(N)=O)C(=O)[C@@]2(O)C(O)=C3C(=O)c4c(cc5ccc(CN6CC(C#N)C6)cc5c4O)C[C@H]3C[C@@H]12`, the minimal inhibitory concentration (MIC) against Staphylococcus aureus [1] was determined as 1 µg/mL (≈ 1.79 µM); against Staphylococcus aureus [10] it was 2 µg/mL (≈ 3.58 µM); in the assay on Staphylococcus aureus [2] it was 1 µg/mL (≈ 1.79 µM); in the assay on Enterococcus faecalis [3], 1 µg/mL (≈ 1.79 µM); in the assay on Enterococcus faecalis [4], 4 µg/mL (≈ 7.16 µM); in the assay with Streptococcus pneumoniae [5] it was 0.25 µg/mL (≈ 0.448 µM). Also, the MIC was 1 µg/mL (≈ 1.79 µM) in the assay on Streptococcus pneumoniae [6]; 4 µg/mL (≈ 7.16 µM) in the assay on Escherichia coli [11]; more than 32 µg/mL in the assay on Escherichia coli [7]; more than 32 µg/mL against Pseudomonas aeruginosa; 8 µg/mL (≈ 14.3 µM) against Klebsiella pneumoniae [8]; 32 µg/mL (≈ 57.3 µM) against Klebsiella pneumoniae [9].

For the compound `CCNCc1ccc2c(F)c3c(c(O)c2c1)C(=O)C1=C(O)[C@]2(O)C(=O)C(C(N)=O)=C(O)[C@@H](N(C)C)[C@@H]2C[C@@H]1C3`, the minimum inhibitory concentration (MIC) against Staphylococcus aureus [1] turned out to be 0.5 µg/mL (≈ 0.927 µM); in the assay with Staphylococcus aureus [10], 2 µg/mL (≈ 3.71 µM); against Enterococcus faecalis [3], 0.25 µg/mL (≈ 0.463 µM); against Enterococcus faecalis [4], 2 µg/mL (≈ 3.71 µM); in the assay with Streptococcus pneumoniae [5], 0.0313 µg/mL (≈ 0.058 µM); in the assay on Escherichia coli [11] it was 1 µg/mL (≈ 1.85 µM). Further, the MIC in the assay on Escherichia coli [7] came to 8 µg/mL (≈ 14.8 µM); with Acinetobacter baumannii, 1 µg/mL (≈ 1.85 µM); with Pseudomonas aeruginosa, 16 µg/mL (≈ 29.7 µM); in the assay with Enterobacter cloacae it was 2 µg/mL (≈ 3.71 µM); in the assay with Klebsiella pneumoniae [8] it was 4 µg/mL (≈ 7.41 µM); against Klebsiella pneumoniae [9], 8 µg/mL (≈ 14.8 µM).

Turning to `CN(C)[C@@H]1C(O)=C(C(N)=O)C(=O)[C@@]2(O)C(O)=C3C(=O)c4c(c(F)c5ccc(CNC6CC6)cc5c4O)C[C@H]3C[C@@H]12`, the MIC against Staphylococcus aureus [10] amounted to 2 µg/mL (≈ 3.63 µM); against Enterococcus faecalis [3], 0.5 µg/mL (≈ 0.907 µM); with Enterococcus faecalis [4], 2 µg/mL (≈ 3.63 µM); with Streptococcus pneumoniae [5], 0.0625 µg/mL (≈ 0.113 µM); against Escherichia coli [11], 2 µg/mL (≈ 3.63 µM); in the assay with Escherichia coli [7] it was 8 µg/mL (≈ 14.5 µM). Further, the minimum inhibitory concentration (MIC) in the assay on Acinetobacter baumannii was 0.25 µg/mL (≈ 0.453 µM); with Pseudomonas aeruginosa it was more than 32 µg/mL; against Enterobacter cloacae, 4 µg/mL (≈ 7.25 µM); with Klebsiella pneumoniae [8], 4 µg/mL (≈ 7.25 µM); in the assay with Klebsiella pneumoniae [9] it was 8 µg/mL (≈ 14.5 µM).

Consider `CN(C)c1c2c(c(O)c3cc(CN4CCCC4)ccc13)C(=O)C1=C(O)[C@]3(O)C(=O)C(C(N)=O)=C(O)[C@@H](N(C)C)[C@@H]3C[C@@H]1C2`, for which the MIC was 0.5 µg/mL (≈ 0.846 µM) against Staphylococcus aureus [1]; 2 µg/mL (≈ 3.39 µM) against Staphylococcus aureus [10]; 0.5 µg/mL (≈ 0.846 µM) against Staphylococcus aureus [2]; 0.25 µg/mL (≈ 0.423 µM) in the assay on Enterococcus faecalis [3]; 2 µg/mL (≈ 3.39 µM) against Enterococcus faecalis [4]; less than 0.0156 µg/mL with Streptococcus pneumoniae [5]. The MIC was 2 µg/mL (≈ 3.39 µM) in the assay on Escherichia coli [11]; 8 µg/mL (≈ 13.5 µM) in the assay with Escherichia coli [7]; 16 µg/mL (≈ 27.1 µM) against Acinetobacter baumannii; more than 32 µg/mL in the assay with Pseudomonas aeruginosa; 16 µg/mL (≈ 27.1 µM) in the assay with Enterobacter cloacae; 32 µg/mL (≈ 54.2 µM) in the assay on Klebsiella pneumoniae [9].

For `COc1c2c(c(O)c3cc(F)ccc13)C(=O)C1=C(O)[C@]3(O)C(=O)C(C(N)=O)=C(O)[C@@H](N(C)C)[C@@H]3C[C@@H]1C2`, the minimal inhibitory concentration (MIC) was determined as 0.125 µg/mL (≈ 0.244 µM) against Staphylococcus aureus [1]; 0.5 µg/mL (≈ 0.976 µM) in the assay with Staphylococcus aureus [10]; 0.125 µg/mL (≈ 0.244 µM) in the assay on Staphylococcus aureus [2]; 0.5 µg/mL (≈ 0.976 µM) in the assay with Enterococcus faecalis [3]; 8 µg/mL (≈ 15.6 µM) with Streptococcus pneumoniae [6]; 16 µg/mL (≈ 31.2 µM) in the assay on Escherichia coli [11]. The MIC in the assay on Escherichia coli [7] is 16 µg/mL (≈ 31.2 µM); with Acinetobacter baumannii it was 1 µg/mL (≈ 1.95 µM); against Pseudomonas aeruginosa it was more than 32 µg/mL; with Enterobacter cloacae, more than 32 µg/mL; in the assay with Klebsiella pneumoniae [8], 32 µg/mL (≈ 62.4 µM); against Klebsiella pneumoniae [9], more than 32 µg/mL.

`CN(C)Cc1cccc2c(O)c3c(cc12)C[C@H]1C[C@H]2[C@H](N(C)C)C(O)=C(C(N)=O)C(=O)[C@@]2(O)C(O)=C1C3=O`: the minimum inhibitory concentration (MIC) with Staphylococcus aureus [1] was determined as 1 µg/mL (≈ 1.92 µM); against Staphylococcus aureus [2], 0.5 µg/mL (≈ 0.959 µM); in the assay with Enterococcus faecalis [3], 1 µg/mL (≈ 1.92 µM); in the assay on Enterococcus faecalis [4] it was 32 µg/mL (≈ 61.4 µM); against Streptococcus pneumoniae [5], 0.25 µg/mL (≈ 0.479 µM); against Streptococcus pneumoniae [6] it was 2 µg/mL (≈ 3.83 µM). In addition, the MIC was 4 µg/mL (≈ 7.67 µM) against Escherichia coli [11]; more than 32 µg/mL in the assay on Escherichia coli [7]; 16 µg/mL (≈ 30.7 µM) against Acinetobacter baumannii; more than 32 µg/mL in the assay on Pseudomonas aeruginosa; more than 32 µg/mL against Enterobacter cloacae; more than 32 µg/mL in the assay with Klebsiella pneumoniae [9].

What is called MIC is the least concentration at which growth counts as inhibited. Read a high MIC as weaker potency.
